This sample holds only a part of the variants without activity.
B1: tRNA (parent)
chain: GUUCCGUUGGCGUAAUGGUAACGCGUCUCCCUCCUAAGGAGAAGACUGCGGGUUCGAGUCCCGUACGGAACG

Variants of: B1
Assay: yeast fitness relative to wild type (ratio to wild type); higher = fitter; tRNA-Arg(CCU), competitive growth, 37 C, YPD
Procedure, shortened: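 Start and end populations of a pooled competition were compared by 100-nucleotide paired-end sequencing of gene amplicons. The Saccharomyces cerevisiae strains carried tRNA-Arg(CCU) gene variants at the native genomic locus, synthesised with a 3% per-site mutation rate at 69 sites, and competed in YPD at 37°C for 24 hours in six parallel replicates. Darwinian fitness relative to wild type was based on the change in genotype frequencies. Genotypes required ≥ 100 starting reads, and estimates < 0.5 were set to 0.5.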
C31A C34A A37C gave a yeast fitness of 0.6.
In the case of C31A U47C, the yeast fitness is reported as 0.767.
With C30U G44C A65U the yeast fitness was ≤ 0.5.
For C31G C46A G63C A65U, the yeast fitness was 0.509.
For C31A G52C, the yeast fitness was ≤ 0.5.
C31A A43G G50A A57U showed a yeast fitness of 0.768.
Variant C31A A69C has a yeast fitness of 0.949.
Work on C31A A69U yielded a yeast fitness of 0.856.
In the case of C30U C34G C46U C55U G67C, the yeast fitness is reported as ≤ 0.5.
C31A G39A gave a yeast fitness of 0.777.
C31G A69G gave a yeast fitness of 1.02.
Variant C30U G50C C66U has a yeast fitness of 0.526.
For C30U G51A, the yeast fitness was 0.7.
In the case of C30U G51C, the yeast fitness is reported as 0.535.
With C31G A37C A57U the yeast fitness was ≤ 0.5.
In the case of C31G C34U A40C C66A, the yeast fitness is reported as ≤ 0.5.
Variant C31A G44C A65G has a yeast fitness of 0.553.
For C31G C34U A57U, the yeast fitness was 0.561.
With C30U C62U the yeast fitness was 0.868.
With C31G A36C C49U U54G A65U the yeast fitness was ≤ 0.5.
C31A A43C C62U showed a yeast fitness of 0.998.
For C31G C34U G67U, the yeast fitness was ≤ 0.5.
For C30U C55G A69C, the yeast fitness was ≤ 0.5.
With C30U C61A the yeast fitness was 0.648.
Work on C31A C46U A70C yielded a yeast fitness of 0.62.
With C31A C34G A43C U47C C61U the yeast fitness was ≤ 0.5.
With C31G C34U A40C G63C the yeast fitness was ≤ 0.5.
C31A U59C showed a yeast fitness of 0.767.
Work on C31G C62A A70C yielded a yeast fitness of 0.54.
In the case of C31A A43U, the yeast fitness is reported as 0.94.
C31A A43G gave a yeast fitness of 0.897.
For C31A A45G G52A C55A, the yeast fitness was ≤ 0.5.
In the case of C31A C33U G41C G67C, the yeast fitness is reported as ≤ 0.5.
In the case of C31G C60G C62U G68A, the yeast fitness is reported as ≤ 0.5.
C30U C55G G58C showed a yeast fitness of 0.526.
In the case of C30U G44A A65U, the yeast fitness is reported as ≤ 0.5.
With C31G C34U C46U G56A G63A the yeast fitness was ≤ 0.5.
Work on C30U G68A A69C yielded a yeast fitness of 0.544.
C31G A37U C55G A57C gave a yeast fitness of 0.541.
C31G A45U C62U showed a yeast fitness of 0.876.
For C31G C34U C46U G56A C62U, the yeast fitness was ≤ 0.5.
Variant C30U U32A U54A has a yeast fitness of 0.536.
In the case of C31A G51C C60U G67A, the yeast fitness is reported as ≤ 0.5.
With C31G A40G C46A C55G the yeast fitness was 0.578.
In the case of C31G C34G A36G C66A, the yeast fitness is reported as ≤ 0.5.
With C31G A65U G67C the yeast fitness was 0.567.
Work on C31A U35A A36U U47C C55U yielded a yeast fitness of 0.518.
Variant C30U G63C has a yeast fitness of 0.757.
C30U G63A gave a yeast fitness of 0.729.
For C30U C49G U54A, the yeast fitness was ≤ 0.5.
With C31A C33G A42C G48A U54A C66A the yeast fitness was ≤ 0.5.
In the case of C31A U47C A69U, the yeast fitness is reported as ≤ 0.5.
For C30U G51C G58A, the yeast fitness was ≤ 0.5.
In the case of C31G C46U C49U G56C, the yeast fitness is reported as ≤ 0.5.
With C31G G38A G63U the yeast fitness was ≤ 0.5.
For C30U G38C, the yeast fitness was 0.66.
Work on C30U G38A yielded a yeast fitness of 1.
For C30U G38U, the yeast fitness was 0.824.
For C31A A65C G67U, the yeast fitness was ≤ 0.5.
In the case of C30U C60G G67A, the yeast fitness is reported as ≤ 0.5.
For C31A A57G C61U, the yeast fitness was ≤ 0.5.
Variant C30U G67C has a yeast fitness of 0.864.
Variant C30U G67A has a yeast fitness of 0.921.
With C31G C66A the yeast fitness was 0.702.
With C31A C33G A36U C66U the yeast fitness was ≤ 0.5.
In the case of C31A G58C, the yeast fitness is reported as 0.894.
For C30U G38C C61U, the yeast fitness was 0.542.
With C31G A40G C46A U54C C55G the yeast fitness was ≤ 0.5.
C31A A36G A57U showed a yeast fitness of 0.539.
For C31G A42U, the yeast fitness was 0.983.
With C30U U54A G68U the yeast fitness was ≤ 0.5.
With C31G C49A the yeast fitness was 0.734.
Work on C31G C49U yielded a yeast fitness of 0.92.
For C31G A36U G41A A45C, the yeast fitness was ≤ 0.5.
For C31G A37G C62U G63C, the yeast fitness was 0.54.
For C31G C33G G39C, the yeast fitness was 0.508.
For C31G A45G A65G, the yeast fitness was 0.628.
C30U C34A gave a yeast fitness of 0.806.
For C30U C34U, the yeast fitness was 0.715.
With C31A A37G C49U C55U A57G the yeast fitness was ≤ 0.5.
In the case of C31A A36C G44A A57U C66A, the yeast fitness is reported as ≤ 0.5.
For C30U G38C G58A C61A, the yeast fitness was ≤ 0.5.
For C31A G48C U54C C61A A70G, the yeast fitness was ≤ 0.5.
For C30U U47A G67C G68A, the yeast fitness was ≤ 0.5.
With C31A A40C U47A U64A the yeast fitness was ≤ 0.5.
In the case of C30U G44C G51A C61U, the yeast fitness is reported as ≤ 0.5.
With C31A C62G G63A C66G A69G the yeast fitness was ≤ 0.5.
Variant C30U U32G A36G A37U U47A has a yeast fitness of 0.559.
C30U C46U showed a yeast fitness of 0.966.
In the case of C30U C46G, the yeast fitness is reported as 0.874.
C30U C46A gave a yeast fitness of 0.982.
C31G A37G gave a yeast fitness of 0.79.
For C31G C34U C46U G56A, the yeast fitness was ≤ 0.5.
In the case of C30U G52A U54C, the yeast fitness is reported as ≤ 0.5.
With C30U G38C C55A G67A the yeast fitness was ≤ 0.5.
With C30U U64C the yeast fitness was 0.902.
With C31A C60A the yeast fitness was 0.629.
C31G C62U gave a yeast fitness of 1.07.
With C30U G68A the yeast fitness was 0.744.
In the case of C30U G68U, the yeast fitness is reported as 0.923.
In the case of C30U C46A C62U, the yeast fitness is reported as 0.852.
For C31G A42G A65U G67C, the yeast fitness was ≤ 0.5.
In the case of C31G A65C C66U, the yeast fitness is reported as ≤ 0.5.
In the case of C30U G39C U53A, the yeast fitness is reported as ≤ 0.5.
Variant C30U G38A G52A has a yeast fitness of 0.621.
C31G C33A showed a yeast fitness of 0.678.
With C31G A36U C46U A65C the yeast fitness was 0.74.
For C31A A37C G67A, the yeast fitness was ≤ 0.5.
C31A U32C gave a yeast fitness of 0.766.
For C31A G63C G68U, the yeast fitness was ≤ 0.5.
For C31G C33G C49U C60G C66A, the yeast fitness was ≤ 0.5.
Work on C31A A40C yielded a yeast fitness of 0.775.
In the case of C31G C33U A42C C66G, the yeast fitness is reported as ≤ 0.5.
With C31A G50C A70G the yeast fitness was ≤ 0.5.
For C31G C61U G68A, the yeast fitness was ≤ 0.5.
In the case of C31G A43C A70U, the yeast fitness is reported as 0.637.
For C30U U54A C66U A70C, the yeast fitness was ≤ 0.5.
In the case of C31G A43U U47A, the yeast fitness is reported as 0.605.
With C31G G44C A65G A69C the yeast fitness was ≤ 0.5.
With C31A A37U G63A G67C the yeast fitness was ≤ 0.5.
C30U G48C showed a yeast fitness of 0.872.
For C31A A45C C62U G63A U64A, the yeast fitness was 0.521.
Work on C31G A37U G48C yielded a yeast fitness of 0.528.
Work on C31G G41C G50C yielded a yeast fitness of 0.533.
With C30U G52A G68C the yeast fitness was ≤ 0.5.
C31A G44A showed a yeast fitness of 0.792.
Variant C31G A70G has a yeast fitness of 0.914.
C31G G44C A69C showed a yeast fitness of 0.611.
In the case of C31A C55A, the yeast fitness is reported as 0.666.
Variant C31A C55U has a yeast fitness of 0.863.
For C31G A36C C46G G51C, the yeast fitness was 0.597.
C31G A45U C55U C62U showed a yeast fitness of 0.564.
For C31A C33U C49U, the yeast fitness was ≤ 0.5.
Work on C31A A42G A43G G68C yielded a yeast fitness of 0.52.
For C30U G39A, the yeast fitness was 0.897.
In the case of C31G G38A U54A, the yeast fitness is reported as ≤ 0.5.
With C30U U35C A43C G67U the yeast fitness was ≤ 0.5.
In the case of C30U C61G A70C, the yeast fitness is reported as ≤ 0.5.
In the case of C31A C46A A65U, the yeast fitness is reported as ≤ 0.5.
Variant C31A C46A has a yeast fitness of 0.853.
Variant C31A C46G has a yeast fitness of 0.852.
With C31G C61A G67C the yeast fitness was ≤ 0.5.
C31G A65U gave a yeast fitness of 0.799.
With C31G A36C A42G G52A the yeast fitness was ≤ 0.5.
With C31G A37U A42U the yeast fitness was 0.56.
C31G C55A gave a yeast fitness of 0.605.
C31G A43G G51A gave a yeast fitness of 0.593.
In the case of C31G C33A C49U U54G A65U, the yeast fitness is reported as 0.597.
Work on C31A C34G A45U yielded a yeast fitness of 0.591.
For C31G C46G C61G, the yeast fitness was ≤ 0.5.
With C31G C55G U64C the yeast fitness was ≤ 0.5.
C31A C62A A70C showed a yeast fitness of 0.548.
For C30U C34U G44C, the yeast fitness was ≤ 0.5.
For C31G G44A, the yeast fitness was 1.07.
Work on C30U U35A A42G C61U G63A yielded a yeast fitness of 0.519.
Variant C31G C61A has a yeast fitness of 0.65.
With C31G A43G C49U G68A A69C the yeast fitness was ≤ 0.5.
For C31G A57C C61U, the yeast fitness was ≤ 0.5.
C31G A43U showed a yeast fitness of 0.984.
In the case of C30U C55U, the yeast fitness is reported as 0.687.
C30U C55G gave a yeast fitness of 0.553.
With C30U C34G C46U the yeast fitness was ≤ 0.5.
With C30U C46A U54A A57G the yeast fitness was 0.52.
For C30U U47A G67C, the yeast fitness was 0.567.
In the case of C31G A45C C60A G63A, the yeast fitness is reported as ≤ 0.5.
With C31G C34U A40C A69C the yeast fitness was ≤ 0.5.
With C30U U47A U59A C60U C62G C66U the yeast fitness was ≤ 0.5.
